Test results reported in ChEMBL document CHEMBL1138477, “8-(4-Methoxyphenyl)pyrazolo[1,5-a]-1,3,5-triazines: selective and centrally active corticotropin-releasing factor receptor-1 (CRF1) antagonists” (J Med Chem, 2009).
Activity calls are given as the source filed them. No cut-off for these calls is given here.

Experiments:
D(1A) dopamine receptor = D(1A) dopamine receptor (Homo sapiens, UniProt P21728); assay: Binding affinity to dopamine D1 receptor
[1] = molecular target: T1, Corticotropin-releasing factor receptor 1 (Rattus norvegicus, UniProt P35353); assay: Displacement of [125I]Tyr0-ovine CRF from CRF1 receptor in rat cortical membrane by gamma counting; type: cell membranes
T1 sequence (P35353 whole entry): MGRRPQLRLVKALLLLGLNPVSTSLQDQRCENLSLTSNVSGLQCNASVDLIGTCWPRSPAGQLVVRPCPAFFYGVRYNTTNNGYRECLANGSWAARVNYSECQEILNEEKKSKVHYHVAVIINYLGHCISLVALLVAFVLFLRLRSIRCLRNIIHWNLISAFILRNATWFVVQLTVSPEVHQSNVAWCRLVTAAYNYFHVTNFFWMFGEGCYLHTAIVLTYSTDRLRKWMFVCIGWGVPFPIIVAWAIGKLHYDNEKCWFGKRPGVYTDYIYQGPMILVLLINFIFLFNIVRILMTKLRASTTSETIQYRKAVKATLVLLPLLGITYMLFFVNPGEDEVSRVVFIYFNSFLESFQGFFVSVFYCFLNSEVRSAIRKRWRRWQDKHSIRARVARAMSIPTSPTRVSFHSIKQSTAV
Procedure, shortened: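 Inhibition of 125I-Tyr0-ovine-CRF binding to rat cortical membranes measured across dilutions of test drug; IC50 derived by iterative curve fitting.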

D(2) dopamine receptor = D(2) dopamine receptor (Homo sapiens, UniProt P14416); assay: Binding affinity to dopamine D2 receptor
[2] = molecular target: T2, Corticotropin-releasing factor-binding protein (Homo sapiens, UniProt P24387); assay: Binding affinity to human recombinant CRF binding protein
T2 sequence (P24387 whole entry): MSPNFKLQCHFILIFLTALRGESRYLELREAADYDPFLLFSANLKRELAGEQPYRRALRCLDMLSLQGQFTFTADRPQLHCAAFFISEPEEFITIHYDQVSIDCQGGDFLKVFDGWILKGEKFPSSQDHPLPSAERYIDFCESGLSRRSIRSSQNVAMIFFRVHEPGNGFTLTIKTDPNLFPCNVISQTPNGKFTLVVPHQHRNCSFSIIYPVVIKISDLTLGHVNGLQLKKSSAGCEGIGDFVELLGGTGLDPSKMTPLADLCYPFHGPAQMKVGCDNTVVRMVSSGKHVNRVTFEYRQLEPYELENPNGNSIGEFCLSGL

[3] = Elimination half life in Beagle dog at 5 mg/kg, iv; type: ADME, organism-based, Canis lupus familiaris; parameters: dose 5 mg/kg, route intravenous; conditions: in vivo, read-out: beta t1/2 (converted)
Procedure, shortened: (§1)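 Male beagle dogs (8.0-11.0 kg) dosed iv or po (5 mg/kg oral suspension in 0.5% methylcellulose with 1% Tween-80); plasma sampled 0.25-24 h; liquid-liquid extraction with hexane/ether, LC/MS/MS, quantitation limit 1 ng/mL (2.42 nM); noncompartmental parameters as free base.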

[4] = molecular target: T3, Alpha-1A adrenergic receptor (Homo sapiens, UniProt P35348); assay: Binding affinity to adrenergic Alpha-1A receptor
T3 sequence (P35348 whole entry): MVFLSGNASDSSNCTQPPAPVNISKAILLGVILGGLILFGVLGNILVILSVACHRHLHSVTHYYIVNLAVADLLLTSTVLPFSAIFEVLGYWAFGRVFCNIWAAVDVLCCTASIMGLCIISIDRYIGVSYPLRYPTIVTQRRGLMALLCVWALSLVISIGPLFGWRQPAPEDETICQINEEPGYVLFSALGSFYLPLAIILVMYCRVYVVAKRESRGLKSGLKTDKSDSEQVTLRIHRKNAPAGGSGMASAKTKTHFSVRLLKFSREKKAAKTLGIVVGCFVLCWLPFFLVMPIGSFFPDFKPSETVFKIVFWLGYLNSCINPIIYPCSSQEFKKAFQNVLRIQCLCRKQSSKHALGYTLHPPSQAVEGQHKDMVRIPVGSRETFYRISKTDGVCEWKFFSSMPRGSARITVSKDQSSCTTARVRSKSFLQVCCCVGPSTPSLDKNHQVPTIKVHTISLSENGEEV

[5] = Clearance in Beagle dog at 5 mg/kg, iv; type: ADME, organism-based, Canis lupus familiaris; parameters: dose 5 mg/kg, route intravenous; conditions: in vivo; procedure, shortened: as §1
[6] = molecular target: T4, Corticotropin-releasing factor receptor 1 (Rattus norvegicus) (UniProt P35353); assay: Agonist activity at CRF1 receptor in rat brain homogenates assessed as CRF-stimulted cAMP production; type: functional, tissue-based
T4 sequence (whole entry): T1 sequence (P35353 whole entry)

Canis familiaris [7] = assay: Hepatic blood flow in iv dosed Beagle dog; type: ADME, organism-based, Canis lupus familiaris, Liver; conditions: in vivo
[8] = Binding affinity to N-type calcium channel
Canis familiaris [9] = assay: Ex vivo displacement of [125I]Tyr0-ovine CRF from CRF1 receptor in dog at 5 mg/kg, po measured in plasma after 2 hrs; type: functional; conditions: Canis lupus familiaris
Procedure, shortened: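 Beagle dogs given 5 mg/kg po (free base), in Labrafil or Tween-80/0.5% methylcellulose 1:99; plasma drawn 2 and 10 h postdose, diluted 10-fold in binding buffer, and tested for inhibition of 125I-Tyr0-ovine-CRF binding to rat receptors; mean ± SD, n = 3.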

[10] = Tmax in Beagle dog at 5 mg/kg, po; type: ADME, organism-based, Canis lupus familiaris; parameters: dose 5 mg/kg, route oral; conditions: in vivo; procedure, shortened: as §1
[11] = molecular target: T5, Corticotropin-releasing factor receptor 2 (Homo sapiens) (UniProt Q13324); assay: Agonist activity at human cloned CRF2alpha receptor expressed in HEK293 cells; type: functional, cell-based
T5 sequence (whole entry): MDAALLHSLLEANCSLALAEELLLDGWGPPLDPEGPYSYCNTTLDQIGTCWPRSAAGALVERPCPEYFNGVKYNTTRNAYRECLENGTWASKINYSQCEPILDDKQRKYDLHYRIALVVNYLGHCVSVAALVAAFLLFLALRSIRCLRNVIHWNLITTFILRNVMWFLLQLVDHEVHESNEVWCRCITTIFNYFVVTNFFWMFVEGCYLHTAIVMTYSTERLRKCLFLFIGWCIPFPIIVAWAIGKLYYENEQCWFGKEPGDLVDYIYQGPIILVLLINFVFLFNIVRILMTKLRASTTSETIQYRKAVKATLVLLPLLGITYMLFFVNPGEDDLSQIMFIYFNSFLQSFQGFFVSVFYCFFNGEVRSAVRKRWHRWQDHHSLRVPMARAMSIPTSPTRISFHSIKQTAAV

Vasopressin V1a receptor = Vasopressin V1a receptor (Homo sapiens, UniProt P37288); assay: Binding affinity to vasopressin V1 receptor
[12] = molecular target: T6, Alpha-2C adrenergic receptor (Homo sapiens, UniProt P18825); assay: Binding affinity to adrenergic alpha2c receptor
T6 sequence (P18825 whole entry): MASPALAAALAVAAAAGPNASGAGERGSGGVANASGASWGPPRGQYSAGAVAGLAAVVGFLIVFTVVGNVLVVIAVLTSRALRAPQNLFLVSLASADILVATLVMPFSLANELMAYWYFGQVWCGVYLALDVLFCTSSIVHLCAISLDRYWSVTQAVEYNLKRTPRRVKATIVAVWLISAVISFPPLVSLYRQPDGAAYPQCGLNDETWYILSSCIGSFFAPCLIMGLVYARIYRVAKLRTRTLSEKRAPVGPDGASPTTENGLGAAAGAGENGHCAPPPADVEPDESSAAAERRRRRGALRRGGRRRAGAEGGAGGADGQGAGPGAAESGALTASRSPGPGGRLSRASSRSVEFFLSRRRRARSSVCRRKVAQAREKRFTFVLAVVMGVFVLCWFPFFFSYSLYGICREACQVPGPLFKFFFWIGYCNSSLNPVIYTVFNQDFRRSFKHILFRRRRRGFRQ

Chain of D(2) dopamine receptor (P14416 whole entry): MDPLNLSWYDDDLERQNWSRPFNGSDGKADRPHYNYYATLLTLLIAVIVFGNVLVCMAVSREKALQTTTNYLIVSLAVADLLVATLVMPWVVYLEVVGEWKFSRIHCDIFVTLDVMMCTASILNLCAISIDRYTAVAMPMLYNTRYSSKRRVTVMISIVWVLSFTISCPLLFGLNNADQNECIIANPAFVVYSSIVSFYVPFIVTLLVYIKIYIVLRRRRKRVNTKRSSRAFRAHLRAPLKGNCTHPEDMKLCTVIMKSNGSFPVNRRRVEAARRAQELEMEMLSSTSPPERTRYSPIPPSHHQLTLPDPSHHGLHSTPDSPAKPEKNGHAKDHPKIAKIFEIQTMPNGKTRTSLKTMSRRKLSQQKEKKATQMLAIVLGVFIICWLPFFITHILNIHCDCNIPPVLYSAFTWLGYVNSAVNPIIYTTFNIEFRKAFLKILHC
Chain of Vasopressin V1a receptor (P37288 whole entry): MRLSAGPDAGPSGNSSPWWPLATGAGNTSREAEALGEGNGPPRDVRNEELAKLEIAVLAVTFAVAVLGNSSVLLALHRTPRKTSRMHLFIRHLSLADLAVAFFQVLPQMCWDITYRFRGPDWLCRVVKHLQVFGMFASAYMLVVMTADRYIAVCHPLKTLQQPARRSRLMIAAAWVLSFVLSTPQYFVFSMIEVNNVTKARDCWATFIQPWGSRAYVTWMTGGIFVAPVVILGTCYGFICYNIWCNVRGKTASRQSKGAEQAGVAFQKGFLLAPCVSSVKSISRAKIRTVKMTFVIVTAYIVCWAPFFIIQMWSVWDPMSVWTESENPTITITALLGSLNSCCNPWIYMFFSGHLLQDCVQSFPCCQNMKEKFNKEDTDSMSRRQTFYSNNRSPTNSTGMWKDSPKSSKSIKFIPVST
Chain of D(1A) dopamine receptor (P21728 whole entry): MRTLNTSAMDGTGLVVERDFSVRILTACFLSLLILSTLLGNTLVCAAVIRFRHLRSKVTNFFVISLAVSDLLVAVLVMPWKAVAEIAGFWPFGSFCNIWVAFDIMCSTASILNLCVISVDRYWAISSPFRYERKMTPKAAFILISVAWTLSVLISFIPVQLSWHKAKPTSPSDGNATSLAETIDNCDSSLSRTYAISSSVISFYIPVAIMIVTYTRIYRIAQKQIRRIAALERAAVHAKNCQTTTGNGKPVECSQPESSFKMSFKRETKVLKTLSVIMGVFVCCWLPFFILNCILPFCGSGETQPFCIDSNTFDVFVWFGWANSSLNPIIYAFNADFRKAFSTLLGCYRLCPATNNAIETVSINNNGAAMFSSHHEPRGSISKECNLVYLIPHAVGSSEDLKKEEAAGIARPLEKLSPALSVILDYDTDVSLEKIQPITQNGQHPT

IC50 (D(1A) dopamine receptor) [µM] | IC50 [1] [µM] | IC50 (D(2) dopamine receptor) [µM] | IC50 [2] [µM] | half-life [3] [h] | IC50 [4] [µM] | clearance [5] [mL/min/kg] | Activity [6] | QH (Canis familiaris [7]) [mL/min/kg] | IC50 [8] [µM] | Tmax [10] [h] | Activity [11] | IC50 (Vasopressin V1a receptor) [µM] | IC50 [12] [µM] | SMILES | inhibition in vivo at 5 mg/kg (Canis familiaris [9]) [%]
> 1 | 0.0042 | > 1 | > 1 | 27.3 | > 1 | 20 | inactive | 31 | > 1 | 0.5 | inactive | > 1 | > 1 | COCCN(CCOC)c1nc(C)nc2c(-c3ccc(OC)cc3C)c(C)nn12 | 75
> 1 | 0.00198 | > 1 | > 1 | 40.2 | > 1 | 11 | inactive | 31 | > 1 | 0.8 | inactive | > 1 | > 1 | COCCN(CCOC)c1nc(C)nc2c(-c3cc(C)c(OC)cc3C)c(C)nn12 | 84
> 1 | 0.001 | > 1 | > 1 |  | > 1 |  | inactive |  | > 1 |  | inactive | > 1 | > 1 | CCC(CC)Nc1nc(C)nc2c(-c3cc(F)c(OC)cc3Cl)c(C)nn12 | 97
> 1 | 0.0044 | > 1 | > 1 |  | > 1 |  | inactive | 31 | > 1 |  | inactive | > 1 | > 1 | CC[C@@H](C)Nc1nc(C)nc2c(-c3c(C)cc(OC)cc3OC)c(C)nn12 | 72
